The text below walks through data of ChEMBL document CHEMBL1129508, “Betulinic acid derivatives: a new class of specific inhibitors of human immunodeficiency virus type 1 entry” (J Med Chem, 1996).

The term IC50 denotes the concentration at which inhibition is half-maximal. Lower therefore signals inhibition by little substance. Broadly, the Inhibition is how much of the control response was suppressed. Low values mean a response near the control, high ones a response far below the control. A word on the inhibition: it is the relative decrease from the control value, in per cent. The low end stands for a weak effect, the high end for a strong effect.

Assay [1] concerns CCRF-CEM. Briefly: (§1) Inhibitory activity against the HIV-1 in CEM cells. The following applies: Homo sapiens. In kind it is functional, cell-based. In a few lines:
(§2)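 HIV-1-induced cytopathicity in CEM 4 or MT-4 cell cultures was assessed by counting viable cells after MTT (3-(4,5-dimethylthiazol-2-yl)-2,5-diphenyltetrazolium bromide) staining. IC50 is the concentration that inhibits cytopathicity by 50%. For routine testing, the highest concentration was generally 3 µM, because solubility was limited above 10 µM.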

Assay [2] concerns Human immunodeficiency virus 1. Briefly: Inhibitory activity tested against the HIV-1 in CEM cells. The following applies: Human immunodeficiency virus 1, CCRF-CEM. In kind it is functional, organism-based. In a few lines:
as §2

Assay [3] relates to Human immunodeficiency virus 1. Briefly: Inhibitory activity tested against the HIV-1 in MT-4 cells. In kind it is functional, organism-based. The conditions noted are these: Human immunodeficiency virus 1, MT4. In a few lines: as §2
For assay [4], the system named is CCRF-CEM. Briefly: Inhibitory Activity against the HIV-1 in CEM cells. In kind it is functional, Homo sapiens. The method, boiled down:
as §2

Assay [5] concerns CCRF-CEM. Description: Inhibitory activity against the HIV-1 in CEM cells; NA= Not active. In kind it is functional, cell-based, Homo sapiens. The method, boiled down: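 HIV-1-induced cytopathicity assay in CEM 4 cells. Viable cells were counted after MTT (3-(4,5-dimethylthiazol-2-yl)-2,5-diphenyltetrazolium bromide) staining. IC50 is the concentration that inhibits viral cytopathicity by 50%. For routine testing the top concentration was generally 3 µM, because solubility was limited above 10 µM.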

Assay [6] has as its system CCRF-CEM. The assay is described as §1. In kind it is functional, Homo sapiens. The method, boiled down:
as §2

In assay [7] the test system is CCRF-CEM. Briefly: Inhibitory activity against the HIV-1 in CEM cells at 1 uM concentration. In kind it is functional. The conditions noted are these: Homo sapiens.
Another assay concerns MT4. Briefly: Inhibitory activity against the HIV-1 in MT-4 cells. The conditions noted are these: Homo sapiens. In kind it is functional, cell-based. The method, boiled down:
as §2

`C=C(C)[C@@H]1CC[C@]2(C(=O)NCCCC(=O)NCCCCCC(=O)O)CC[C@]3(C)[C@H](CCC4[C@@]5(C)CC[C@H](O)C(C)(C)[C@@H]5CC[C@]43C)[C@@H]12` (stereo partly drawn) showed a concentration for half-maximal inhibition (IC50) in the assay with CCRF-CEM [1] of 5.5 µM.

For the compound `C=C(C)[C@@H]1CC[C@]2(C(=O)NCCCCCCCC(=O)NCCCC(=O)O)CC[C@]3(C)[C@H](CCC4[C@@]5(C)CC[C@H](O)C(C)(C)[C@@H]5CC[C@]43C)[C@@H]12` (stereo partly drawn), the IC50 in assay [2] came out at 44 nM; in assay [3], 129 nM.

For `C=C(C)[C@@H]1CC[C@]2(C(=O)NCCCCCCCCCCCCC(=O)O)CC[C@]3(C)[C@H](CCC4[C@@]5(C)CC[C@H](O)C(C)(C)[C@@H]5CC[C@]43C)[C@@H]12` (stereo partly drawn), in the assay with CCRF-CEM [4], the Inhibition was 35%.

`C=C(C)[C@@H]1CC[C@]2(C(=O)NCC(=O)NCCCCCCCC(=O)O)CC[C@]3(C)[C@H](CCC4[C@@]5(C)CC[C@H](O)C(C)(C)[C@@H]5CC[C@]43C)[C@@H]12` (stereo partly drawn): the Inhibition with CCRF-CEM [4] turned out to be 30%.

Compound `C=C(C)[C@@H]1CC[C@]2(C(=O)NCCCCCCC(=O)NCCC(=O)O)CC[C@]3(C)[C@H](CCC4[C@@]5(C)CC[C@H](O)C(C)(C)[C@@H]5CC[C@]43C)[C@@H]12` (stereo partly drawn) showed an IC50 in the assay with CCRF-CEM [1] of 4.5 µM. This lies in the single-digit micromolar range.

Regarding `C=C(C)[C@@H]1CC[C@]2(C(=O)NCCCCCC(=O)NCCCC(=O)O)CC[C@]3(C)[C@H](CCC4[C@@]5(C)CC[C@H](O)C(C)(C)[C@@H]5CC[C@]43C)[C@@H]12` (stereo partly drawn), the IC50 in the assay on CCRF-CEM [1] came to 3 µM.

Consider `C=C(C)[C@@H]1CC[C@]2(C(=O)NCCCC(=O)O)CC[C@]3(C)[C@H](CCC4[C@@]5(C)CC[C@H](O)C(C)(C)[C@@H]5CC[C@]43C)[C@@H]12` (stereo partly drawn), for which, in the assay with CCRF-CEM [5], the IC50 result was “Not Active”.

Turning to `C=C(C)[C@@H]1CC[C@]2(C(=O)NCCCCC(=O)NCCCCC(=O)O)CC[C@]3(C)[C@H](CCC4[C@@]5(C)CC[C@H](O)C(C)(C)[C@@H]5CC[C@]43C)[C@@H]12` (stereo partly drawn), it took 4.5 µM to reach half-maximal inhibition with CCRF-CEM [1] (IC50).

Turning to `C=C(C)[C@@H]1CC[C@]2(C(=O)NCCC(=O)O)CC[C@]3(C)[C@H](CC[C@@H]4[C@@]5(C)CC[C@H](O)C(C)(C)[C@@H]5CC[C@]43C)[C@@H]12`, in the assay with CCRF-CEM [5], the IC50 result was “Not Active”.

`C=C(C)[C@@H]1CC[C@]2(C(=O)NCCC(=O)NCCCCCCC(=O)O)CC[C@]3(C)[C@H](CCC4[C@@]5(C)CC[C@H](O)C(C)(C)[C@@H]5CC[C@]43C)[C@@H]12` (stereo partly drawn): the Inhibition in the assay with CCRF-CEM [6] stood at 20%.

With `C=C(C)[C@@H]1CC[C@]2(C(=O)NCC(=O)O)CC[C@]3(C)[C@H](CCC4[C@@]5(C)CC[C@H](O)C(C)(C)[C@@H]5CC[C@]43C)[C@@H]12` (stereo partly drawn), the IC50 result with CCRF-CEM [5] is “Not Active”.

In the assay with CCRF-CEM [7], `C=C(C)[C@@H]1CC[C@]2(C(=O)NCCCCC(=O)O)CC[C@]3(C)[C@H](CC[C@@H]4[C@@]5(C)CC[C@H](O)C(C)(C)[C@@H]5CC[C@]43C)[C@@H]12` displayed an inhibition at 1 µM of 46%.

Take `C=C(C)[C@@H]1CC[C@]2(C(=O)NCCCCCC(=O)O)CC[C@]3(C)[C@H](CC[C@@H]4[C@@]5(C)CC[C@H](O)C(C)(C)[C@@H]5CC[C@]43C)[C@@H]12`: the values for the concentration for half-maximal inhibition (IC50) in the assay on MT4 and in the assay with CCRF-CEM [1] were 2400 nM and 2.3 µM, respectively.

Regarding `C=C(C)[C@@H]1CC[C@]2(C(=O)NCCCCCCC(=O)O)CC[C@]3(C)[C@H](CC[C@@H]4[C@@]5(C)CC[C@H](O)C(C)(C)[C@@H]5CC[C@]43C)[C@@H]12`, the IC50 in the assay with CCRF-CEM [1] stood at 12 µM; in assay [3] it was 4300 nM.

In turn, `Cc1ccnc2c1NC(=O)c1cccnc1N2C1CC1` [NEVIRAPINE] came in with an IC50 in the assay with CCRF-CEM [1] of 0.084 µM.
